# Screening data from PubChem.
# UPR XBP1 act: adaptive UPR (XBP1) activation | CHO-XBP1 luciferase reporter, IRE1-XBP1 UPR activation, luminescence; percent of tunicamycin response, DMSO as zero | activation, % at 20 µM | 0.33% of 330,000 active | AID 463104;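 active = versus positive control, 20 µM dose yields 30% or more activation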
#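 Material: CHO cell line with stable XBP1 luciferase reporter; buffer or medium: F12 medium containing 10% fetal bovine serum; compound: single point, 20 µM final compound, 1% DMSO; incubation: 6 h treatment, 37 °C; measured by: glow luminescence from Steady-Glo reagent; evaluation: activation, % of tunicamycin; control set: tunicamycin high, DMSO low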
# CHOP inhibitor: inhibitors of CHOP induction in ER stress response | CHO-K1 CHOP-promoter luciferase, tunicamycin-induced, 15-18 h | inhibition, % at 10 µM | 3.8% of 220,000 active | AID 2732;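 active = compounds that reduced the stress-induced luciferase reporter signal by more than about 70% of percent inhibition, limit read from the data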
# CHOP UPR activ: apoptotic UPR (CHOP) activation; CHO-CHOP luciferase reporter, luminescence; percent of tunicamycin response over DMSO baseline; activation, % at 10 µM; 0.34% of 330,000 active; AID 449763;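 active = at 10 µM dose, activation of 40% or more, normalized to positive control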
#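 Assay system: CHO-CHOP cells, stable luciferase reporter of PERK-eIF2a-CHOP signalling / Buffer or medium: F12 plus 10% serum / Compound dosing: one dose, 10 µM in 0.5% DMSO / Times: 6 h compound treatment, 37 °C / Technique: luciferase luminescence / Read-out: % reporter activation, DMSO baseline versus tunicamycin full activation / Benchmarks: tunicamycin and DMSO controls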
# 697 NFkB inh: lowers PMA/ionomycin-induced NF-kB signal in 697 B cells; 697 B-cell NF-kB luciferase reporter, 16 h; inhibition, % at 4 µM; 0.33% of 330,000 active; in the data active = inhibition above about 35%
# Jurkat NFkB inh: inhibitors of the PMA/ionomycin-induced NF-kB reporter in Jurkat cells; PMA/ionomycin-induced NF-kB luciferase reporter, luminescence; inhibition, % at 4 µM; 0.53% of 330,000 active; AID 435003; in the data active = inhibition above about 50%
# Jurkat NFkB conf: inhibitors of the PMA/ionomycin-induced NF-kB reporter in Jurkat cells, retest | 27% of 2,700 active | inhibition, % at 4 µM | shares compounds with Jurkat NFkB inh | Jurkat NF-kB luciferase, 16 h;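 active = inhibition reaching about 45% at 4 µM in either replicate, limit read from the data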
# 697 NFkB conf: lowers PMA/ionomycin-induced NF-kB signal in 697 B cells. 35% of 2,000 active. 697 B-cell NF-kB luciferase, 16 h. AID 449746. inhibition, % at 4 µM. shares compounds with 697 NFkB inh; in the data active = inhibition mostly above about 28%, no sharp cut-off; inactive = mostly below about 22%
# A number is an active result; n = inactive; x = not tested or not shown. Only a selection was taken, and hits are over-represented in it overall.
SMILES,UPR XBP1 act,CHOP inhibitor,CHOP UPR activ,697 NFkB inh,Jurkat NFkB inh,Jurkat NFkB conf,697 NFkB conf
N=c1c2c(-c3ccccc3)c(-c3ccccc3)n(Cc3ccccc3)c2ncn1CCCn1ccnc1,n,n,n,37,58,n,24
Cc1ccc(C(=O)CN2C(=O)c3ccccc3S2(=O)=O)cc1,n,87,n,73,81,66,51
COCC1CCN(C(=O)c2cc(COc3cccc4cnccc34)on2)CC1,n,x,n,n,n,x,x
Cc1cc(S(=O)(=O)Nc2cccnc2)c(C)s1,n,n,n,n,n,x,x
c1ccc2sc(NN=C3CCCCCC3)nc2c1,n,n,n,n,n,n,n
Cc1cc(=O)oc2c3c(cc(OCC(=O)NCCCn4ccnc4)c12)OC(C)(C)CC3,n,x,n,n,n,x,x
COc1cccc(/C=N/n2c(N)c(S(=O)(=O)c3cccs3)c3nc4ccccc4nc32)c1,n,n,n,n,n,x,x
COc1ccc(NC(=O)Nc2cccc3c2O[C@H](CN(C)C(=O)Nc2ccc(OC)cc2)[C@@H](C)CN([C@H](C)CO)C3=O)cc1,n,x,n,n,n,x,x
Oc1c(N=Nc2ccccc2)sc2ccccc12,n,n,n,n,n,n,n
O=S(=O)(NCC1CCCO1)c1ccc(-c2ccc(S(=O)(=O)NCC3CCCO3)cc2)cc1 (configuration not stated),n,n,n,48,70,69,83
COc1cc2nc(Nc3ccc(C)c(Cl)c3)nc(N)c2cc1OC,n,x,n,n,n,x,x
Cc1ccc(-n2cc(C(=O)c3ccc(F)cc3)nn2)cc1Cl,n,n,n,n,n,n,x
COc1cccc(-c2nc(-c3cccs3)no2)c1,n,n,n,n,n,n,n
COc1cccc(NC(=O)Nc2cccc(C(=O)O)c2)c1,n,76,n,57,70,50,58
COc1cccc2c1C(=O)c1c(O)c3c(c(O)c1C2=O)C[C@@](O)(C(=O)CO)C[C@@H]3O[C@H]1C[C@H](N)[C@H](O)[C@H](C)O1,n,x,n,94,90,89,77
CCCN(CCC)c1ncnc2c1cnn2-c1ccc(OC)cc1,n,n,n,n,n,n,n
Cc1ccc(/C=N/Nc2nc3ccccc3s2)o1,n,n,n,n,n,n,n
O=C(C[n+]1ccc(/C=N/O)cc1)N1CCCCC1,n,n,n,n,n,x,x
Oc1ccc(N=Nc2ccc3ccccc3c2)cc1,n,x,n,n,n,x,n
COc1ccc(O)c(C(=O)CC(=O)c2ccccc2)c1,n,93,n,n,n,n,n
COc1ccc(OC)c2c1sc(=NC(=O)C1COc3ccccc3O1)n2C (configuration not stated),n,n,n,n,n,x,x
Cc1ccc(Nc2nc(N)c3ccccc3n2)cc1Cl,n,x,n,n,n,n,n
O=[N+]([O-])c1cc(C(F)(F)F)cc([N+](=O)[O-])c1N1CCCNCC1,n,n,n,n,n,x,x
CN(C)c1ccc(/C=N/N=C/c2ccccc2O)cc1,n,81,n,n,n,n,n
COc1ccc(C(=O)Nc2nc3cc4c(cc3s2)OCO4)c(OC)c1,n,n,n,n,n,n,x
SMILES,UPR XBP1 act,CHOP inhibitor,CHOP UPR activ,697 NFkB inh,Jurkat NFkB inh,Jurkat NFkB conf,697 NFkB conf
COC(=O)c1ccc(NC(=O)C(=O)c2c[nH]c3ccccc23)cc1,n,x,n,n,n,x,x
CC(C)(C)C(=O)/C(=C\c1ccc([N+](=O)[O-])cc1)n1cncn1,n,x,n,44,76,57,50
Nc1nc2c(-c3ccc(Br)cc3)nnn2c2ccccc12,n,x,n,n,n,n,n
CC(=O)c1c(C)[nH]c(C(=O)OCC(=O)Nc2ccc(C)cc2[N+](=O)[O-])c1C,n,89,n,48,62,69,n
Cc1ccccc1CN1CCSc2sccc2C1=O,n,n,n,n,n,x,x
c1ccc(-c2noc(-c3ccc4c(c3)OCO4)n2)cc1,n,n,n,n,n,n,n
CN=c1scc(C)n1/N=C/c1ccc(O)cc1O,n,n,n,n,n,n,n
O=C(Nc1ccccc1)C(=O)c1c[nH]c2ccccc12,n,x,n,n,n,n,n
CC(C)(C)c1ccc(/C=N/Nc2ccc(C(=O)O)cc2)cc1,n,83,n,n,59,n,n
O=C(c1cc2cc(Cl)ccc2o1)N1CCCCCC1,n,x,n,n,n,x,x
Cc1c(C(=O)Nc2cccc([N+](=O)[O-])c2)csc1-c1ccccc1,n,n,n,n,n,n,n
O=C(Cc1cccs1)Nc1nc2c(s1)CCCC2,n,x,n,n,n,n,n
Cc1cc(C)c(C#N)c(SCc2nnc(-c3ccccc3)o2)n1,n,n,n,n,n,x,n
Cc1cc(C)cc(-n2cc(C(=O)O)c(=O)cc2C)c1,n,n,n,n,n,x,x
O=c1cc(-c2ccccc2)oc2ccccc12,n,x,n,n,n,x,x
COc1cccc2oc3cc(C#CC4(O)CCCCC4)ccc3c(=O)c12,n,x,n,n,n,n,n
O=C(Nc1ccon1)c1cc2c(s1)CCCC2,n,n,n,n,n,n,x
Fc1ccccc1CNc1ncnc2sccc12,n,x,n,n,n,x,x
CC(C)C(=O)Nc1ccc2nn(-c3ccc(F)cc3)nc2c1,n,x,n,n,n,n,n
O=C(Nc1ncc(Cc2ccccc2)s1)c1cccs1,n,n,n,n,n,n,n
Cc1ccc(-n2nc3ccc(NC(=O)C(C)C)cc3n2)cc1,n,n,n,n,n,n,n
CN1/C(=C\C=C(/C#N)C(=O)Nc2ccccc2F)C(C)(C)c2ccccc21,n,n,n,n,n,x,x
O=C(Nc1cccc(C(=O)O)c1)Nc1ccc2c(c1)OCO2,n,x,n,71,88,69,69
Cc1nn(-c2ccccc2)c(C)c1-c1ccccc1O,n,x,n,n,n,x,x
Cc1ccnc(NC(=O)c2cc3cc(F)ccc3s2)c1,n,x,n,n,n,n,x
SMILES,UPR XBP1 act,CHOP inhibitor,CHOP UPR activ,697 NFkB inh,Jurkat NFkB inh,Jurkat NFkB conf,697 NFkB conf
CCC(=O)Nc1nc(-c2ccc3c(c2)OCCO3)cs1,n,n,n,n,n,x,x
NC(=O)Nc1ccccc1C(=O)N1CCC(O)(c2ccc(Cl)cc2)CC1,n,n,n,n,n,x,x
CCN(C(=O)CN1CCN(c2ccc(OC)cc2)CC1)c1c(N)n(Cc2ccccc2)c(=O)[nH]c1=O,n,n,n,n,n,x,x
Cc1ccc(SCC(=O)OCC(=O)N2CCN(C(=O)c3ccco3)CC2)c(C)c1,n,x,n,n,n,x,x
CCN1/C(=C/c2ccc3cccc(C)c3[n+]2CC)Sc2ccccc21,n,n,n,102,92,77,87
Cc1ccc(-n2nc3c(c2NC(=O)c2ccc4c(c2)OCO4)CS(=O)(=O)C3)c(C)c1,n,x,n,n,n,x,x
CC1CCc2c(sc(NC(=O)COC(=O)c3ccc(NC(=O)CC#N)cc3)c2C#N)C1 (configuration not stated),n,x,n,n,n,x,x
